{"source": "ChEMBL document CHEMBL4049388", "about": "“Facile and efficient access to Androsten-17-(1',3',4')-pyrazoles and Androst-17β-(1',3',4')-pyrazoles via Vilsmeier reagents, and their antiproliferative activity evaluation in vitro” (Eur J Med Chem, 2017)", "key": {"[1]": {"experiment": "Cytotoxicity against human 293T cells assessed as growth inhibition at 10 uM after 72 hrs by SRB assay relative to control", "type": "cell-based", "details": "HEK-293T cells, read-out: GI", "procedure,_shortened": "(§1)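 SRB single-dose screen at 10 μM on 293T, A549, Hela and MCF-7 cells. Results reported as percent inhibitory ratio (mean ± SD).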"}, "A549 [2]": {"test_system": "A549", "experiment": "Cytotoxicity against human A549 cells assessed as growth inhibition at 10 uM after 72 hrs by SRB assay relative to control", "type": "functional", "details": "A549, 72 h, read-out: GI", "procedure,_shortened": "as §1"}, "HEK-293T": {"test_system": "HEK-293T", "experiment": "Cytotoxicity against human 293T cells after 72 hrs by SRB assay", "type": "cell-based", "procedure,_shortened": "(§2)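 SRB assay on 293T, A549, Hela and MCF-7 cells, with cisplatin as reference control. IC50 calculated for each compound from triplicate assays.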"}, "A549 [3]": {"test_system": "A549", "experiment": "Cytotoxicity against human A549 cells after 72 hrs by SRB assay", "type": "functional, cell-based", "details": "A549, 72 h", "procedure,_shortened": "as §2"}, "HeLa [4]": {"test_system": "HeLa", "experiment": "Cytotoxicity against human HeLa cells after 72 hrs by SRB assay", "type": "functional, cell-based", "procedure,_shortened": "as §2"}, "MCF7": {"test_system": "MCF7", "experiment": "Cytotoxicity against human MCF7 cells after 72 hrs by SRB assay", "type": "functional, cell-based", "details": "MCF7, 72 h", "procedure,_shortened": "as §2"}, "HeLa [5]": {"test_system": "HeLa", "experiment": "Induction of apoptosis in human HeLa cells after 24 hrs by Annexin-V-FITC/propidium iodide staining based flow cytometry", "type": "functional, cell-based", "procedure,_shortened": "(§3)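 Hela cells seeded at 10^6 per well and stabilized 24 h at 37 °C, 5% CO2. Then treated 24 h at 2.5, 5.0 or 7.5 μM, DMSO negative control. Cells washed in cold PBS, resuspended at 1×10^6 cells/mL in cold binding buffer, stained with annexin V-FITC then PI for 15 min in dark, analysed by flow cytometry.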"}, "HeLa [6]": {"test_system": "HeLa", "experiment": "Induction of apoptosis in human HeLa cells assessed as nuclear condensation at 7.5 uM after 48 hrs by Hoechst 33342 staining based fluorescence microscopic method", "type": "functional, cell-based", "procedure,_shortened": "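Hela cells seeded at 10^6 per well on cover slips and incubated 16 h. Then exposed 48 h at 2.5, 5.0 or 7.5 μM, DMSO negative control. Cells fixed in 4% paraformaldehyde for 15 min, washed in PBS, stained with Hoechst 33342 for 10 min. Nuclear morphology viewed by fluorescence microscopy, ex 350 nm / em 460 nm.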"}, "HeLa [7]": {"test_system": "HeLa", "experiment": "Induction of apoptosis in human HeLa cells assessed as gated cells at necrotic stage at 2.5 uM after 24 hrs by Annexin-V-FITC/propidium iodide staining based flow cytometry (reference value: 0.05%)", "type": "functional", "procedure,_shortened": "as §3"}, "HeLa [8]": {"test_system": "HeLa", "experiment": "Induction of apoptosis in human HeLa cells assessed as gated cells at viable stage at 2.5 uM after 24 hrs by Annexin-V-FITC/propidium iodide staining based flow cytometry (reference value: 99.88%)", "type": "functional", "procedure,_shortened": "as §3"}, "HeLa [9]": {"test_system": "HeLa", "experiment": "Induction of apoptosis in human HeLa cells assessed as total cells at late apoptotic stage at 2.5 uM after 24 hrs by Annexin-V-FITC/propidium iodide staining based flow cytometry (reference value: 0.03%)", "type": "functional", "procedure,_shortened": "as §3"}, "HeLa [10]": {"test_system": "HeLa", "experiment": "Induction of apoptosis in human HeLa cells assessed as total cells at early apoptotic stage at 2.5 uM after 24 hrs by Annexin-V-FITC/propidium iodide staining based flow cytometry (reference value: 0.04%)", "type": "functional", "procedure,_shortened": "as §3"}, "HeLa [11]": {"test_system": "HeLa", "experiment": "Induction of apoptosis in human HeLa cells assessed as gated cells at necrotic stage at 5 uM after 24 hrs by Annexin-V-FITC/propidium iodide staining based flow cytometry (reference value: 0.05%)", "type": "functional", "procedure,_shortened": "as §3"}, "HeLa [12]": {"test_system": "HeLa", "experiment": "Induction of apoptosis in human HeLa cells assessed as gated cells at late apoptotic stage at 5 uM after 24 hrs by Annexin-V-FITC/propidium iodide staining based flow cytometry (reference value: 0.03%)", "type": "functional", "procedure,_shortened": "as §3"}, "HeLa [13]": {"test_system": "HeLa", "experiment": "Induction of apoptosis in human HeLa cells assessed as gated cells at early apoptotic stage at 5 uM after 24 hrs by Annexin-V-FITC/propidium iodide staining based flow cytometry (reference value: 0.04%)", "type": "functional", "procedure,_shortened": "as §3"}, "HeLa [14]": {"test_system": "HeLa", "experiment": "Induction of apoptosis in human HeLa cells assessed as total cells at necrotic stage at 5 uM after 24 hrs by Annexin-V-FITC/propidium iodide staining based flow cytometry (reference value: 0.05%)", "type": "functional", "procedure,_shortened": "as §3"}, "HeLa [15]": {"test_system": "HeLa", "experiment": "Induction of apoptosis in human HeLa cells assessed as total cells at late apoptotic stage at 5 uM after 24 hrs by Annexin-V-FITC/propidium iodide staining based flow cytometry (reference value: 0.03%)", "type": "functional", "procedure,_shortened": "as §3"}, "HeLa [16]": {"test_system": "HeLa", "experiment": "Induction of apoptosis in human HeLa cells assessed as total cells at viable stage at 5 uM after 24 hrs by Annexin-V-FITC/propidium iodide staining based flow cytometry (reference value: 96.16%)", "type": "functional", "procedure,_shortened": "as §3"}, "HeLa [17]": {"test_system": "HeLa", "experiment": "Induction of apoptosis in human HeLa cells assessed as total cells at early apoptotic stage at 5 uM after 24 hrs by Annexin-V-FITC/propidium iodide staining based flow cytometry (reference value: 0.04%)", "type": "functional", "procedure,_shortened": "as §3"}, "HeLa [18]": {"test_system": "HeLa", "experiment": "Induction of apoptosis in human HeLa cells assessed as gated cells at necrotic stage at 7.5 uM after 24 hrs by Annexin-V-FITC/propidium iodide staining based flow cytometry (reference value: 0.05%)", "type": "functional", "procedure,_shortened": "as §3"}, "HeLa [19]": {"test_system": "HeLa", "experiment": "Induction of apoptosis in human HeLa cells assessed as gated cells at late apoptotic stage at 7.5 uM after 24 hrs by Annexin-V-FITC/propidium iodide staining based flow cytometry (reference value: 0.03%)", "type": "functional", "procedure,_shortened": "as §3"}, "HeLa [20]": {"test_system": "HeLa", "experiment": "Induction of apoptosis in human HeLa cells assessed as total cells at necrotic stage at 7.5 uM after 24 hrs by Annexin-V-FITC/propidium iodide staining based flow cytometry (reference value: 0.05%)", "type": "functional", "procedure,_shortened": "as §3"}, "HeLa [21]": {"test_system": "HeLa", "experiment": "Induction of apoptosis in human HeLa cells assessed as total cells at late apoptotic stage at 7.5 uM after 24 hrs by Annexin-V-FITC/propidium iodide staining based flow cytometry (reference value: 0.03%)", "type": "functional", "procedure,_shortened": "as §3"}, "HeLa [22]": {"test_system": "HeLa", "experiment": "Induction of apoptosis in human HeLa cells assessed as total cells at early apoptotic stage at 7.5 uM after 24 hrs by Annexin-V-FITC/propidium iodide staining based flow cytometry (reference value: 0.04%)", "type": "functional", "procedure,_shortened": "as §3"}, "HeLa [23]": {"test_system": "HeLa", "experiment": "Cell cycle arrest in human HeLa cells assessed as accumulation at S phase at 2.5 uM after 24 hrs by propidium iodide staining based flow cytometry (reference value: 18.92%)", "type": "functional"}, "HeLa [24]": {"test_system": "HeLa", "experiment": "Cell cycle arrest in human HeLa cells assessed as accumulation at G2 phase at 2.5 uM after 24 hrs by propidium iodide staining based flow cytometry (reference value: 24.36%)", "type": "functional"}, "HeLa [25]": {"test_system": "HeLa", "experiment": "Cell cycle arrest in human HeLa cells assessed as accumulation at S phase at 5 uM after 24 hrs by propidium iodide staining based flow cytometry (reference value: 18.92%)", "type": "functional"}, "HeLa [26]": {"test_system": "HeLa", "experiment": "Cell cycle arrest in human HeLa cells assessed as accumulation at G1 phase at 5 uM after 24 hrs by propidium iodide staining based flow cytometry (reference value: 56.72%)", "type": "functional"}, "HeLa [27]": {"test_system": "HeLa", "experiment": "Cell cycle arrest in human HeLa cells assessed as accumulation at S phase at 7.5 uM after 24 hrs by propidium iodide staining based flow cytometry (reference value: 18.92%)", "type": "functional"}, "HeLa [28]": {"test_system": "HeLa", "experiment": "Cell cycle arrest in human HeLa cells assessed as accumulation at G2 phase at 7.5 uM after 24 hrs by propidium iodide staining based flow cytometry (reference value: 24.36%)", "type": "functional"}, "HeLa [29]": {"test_system": "HeLa", "experiment": "Cell cycle arrest in human HeLa cells assessed as accumulation at G1 phase at 7.5 uM after 24 hrs by propidium iodide staining based flow cytometry (reference value: 56.72%)", "type": "functional"}, "HeLa [30]": {"test_system": "HeLa", "experiment": "Cell cycle arrest in human HeLa cells assessed as accumulation at S phase after 24 hrs by propidium iodide staining based flow cytometry", "type": "functional"}}, "note": "The source made the active and inactive calls. No cut-off for these calls is given here.", "data": [{"compound": "CCNCc1cn(-c2ccccc2)nc1C1=CC[C@H]2[C@@H]3CC=C4C[C@@H](O)CC[C@]4(C)[C@H]3CC[C@]12C", "values": [{"measurement": "inhibition at 72 h, 10 µM", "setting": "[1]", "value": 94.2, "unit": "%"}, {"measurement": "inhibition of growth at 10 µM", "setting": "A549 [2]", "value": 91.3, "unit": "%"}, {"measurement": "IC50", "setting": "HEK-293T", "value": 870, "unit": "nM"}, {"measurement": "IC50", "setting": "A549 [3]", "value": 7390, "unit": "nM"}, {"measurement": "IC50", "setting": "HeLa [4]", "value": 530, "unit": "nM"}, {"measurement": "IC50", "setting": "MCF7", "value": 2530, "unit": "nM"}, {"measurement": "Activity", "setting": "HeLa [5]", "value": "Dose-dependent effect"}, {"measurement": "Activity", "setting": "HeLa [6]", "value": "Active"}, {"measurement": "Activity", "setting": "HeLa [7]", "value": 1.31, "unit": "%"}, {"measurement": "Activity", "setting": "HeLa [8]", "value": 97.93, "unit": "%"}, {"measurement": "Activity", "setting": "HeLa [9]", "value": 0.16, "unit": "%"}, {"measurement": "Activity", "setting": "HeLa [10]", "value": 0.58, "unit": "%"}, {"measurement": "Activity", "setting": "HeLa [11]", "value": 3.79, "unit": "%"}, {"measurement": "Activity", "setting": "HeLa [12]", "value": 0.36, "unit": "%"}, {"measurement": "Activity", "setting": "HeLa [13]", "value": 2.41, "unit": "%"}, {"measurement": "Activity", "setting": "HeLa [14]", "value": 3.26, "unit": "%"}, {"measurement": "Activity", "setting": "HeLa [15]", "value": 0.31, "unit": "%"}, {"measurement": "Activity", "setting": "HeLa [16]", "value": 80.32, "unit": "%"}, {"measurement": "Activity", "setting": "HeLa [17]", "value": 2.08, "unit": "%"}, {"measurement": "Activity", "setting": "HeLa [18]", "value": 3.12, "unit": "%"}, {"measurement": "Activity", "setting": "HeLa [19]", "value": 1.01, "unit": "%"}, {"measurement": "Activity", "setting": "HeLa [20]", "value": 2.79, "unit": "%"}, {"measurement": "Activity", "setting": "HeLa [21]", "value": 0.9, "unit": "%"}, {"measurement": "Activity", "setting": "HeLa [22]", "value": 7.5, "unit": "%"}, {"measurement": "Activity", "setting": "HeLa [23]", "value": 19.8, "unit": "%"}, {"measurement": "Activity", "setting": "HeLa [24]", "value": 25.6, "unit": "%"}, {"measurement": "Activity", "setting": "HeLa [25]", "value": 24.34, "unit": "%"}, {"measurement": "Activity", "setting": "HeLa [26]", "value": 53.13, "unit": "%"}, {"measurement": "Activity", "setting": "HeLa [27]", "value": 24.77, "unit": "%"}, {"measurement": "Activity", "setting": "HeLa [28]", "value": 25.31, "unit": "%"}, {"measurement": "Activity", "setting": "HeLa [29]", "value": 49.92, "unit": "%"}, {"measurement": "Activity", "setting": "HeLa [30]", "value": "Dose-dependent effect"}]}]}
